“And” between values parts separate entries of the source, which are not always exact repeats. Identical values can stand only once.
System: HEK-293T
Assay: Multiplex assay against HEK293T
Format: toxicity, cell-based
Conditions: human
Method in brief: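 Four dyes were applied at seeding to live cells: Hoechst33342, BioTracker Green Microtubule Cytoskeleton Dye, MitoTracker Red and Annexin V Alexa Fluor 680. Imaging after compound addition used a CQ1 microscope at 37°C and 5% CO2. CellPathfinder machine-learning gating then sorted cells into Hoechst high-intensity objects or normal cells, normal cells into healthy, pyknosed or fragmented nuclei, and pyknosed cells into mitotic or apoptotic, with tubulin, mitochondrial-mass and membrane-permeability phenotypes given as per cents of healthy-nucleus cells.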

[1] = 12 h, 1 µM, compound concentration 1 uM
[2] = 12 h, 10 µM, compound concentration 10 uM
[3] = 24 h, 1 µM, compound concentration 1 uM
[4] = 24 h, 10 µM, compound concentration 10 uM
[5] = 48 h, 1 µM, compound concentration 1 uM
[6] = 48 h, 10 µM, compound concentration 10 uM

With `OCCCNc1cc(-c2ccnc(Nc3cccc(Cl)c3)n2)ccn1` the “Population Apoptotic (%)” value [1] was 66% and 65%, the “Population Fragmented Nuclei (%)” value [1] was 9% and 8% and the “Population Healthy Nuclei (%)” value [1] was 66% and 74%. The “Population Hoechst High Intensity Objects (%)” value [1] was 14% and 11%, the “Population Membrane Permeable-Phenotype (%)” value [1] was 0% and the “Population Mitochondria Different-Phenotype (%)” value [1] was 82% and 88%. For the same molecule, the “Population Mitotic Cells (%)” value [1] was 33% and 34%, the “Population Normal (%)” value [1] was 85% and 88% and the “Population Pyknosed Nuclei (%)” value [1] was 24% and 16%. For the same molecule, the “Population Tubulin-Different-Phenotype (%)” value [1] was 75% and 57%, the “Total Cell Count” value [1] was 204 and 173 and the “Population Apoptotic (%)” value [2] was 78% and 75%. The “Population Fragmented Nuclei (%)” value [2] was 14%, the “Population Healthy Nuclei (%)” value [2] was 55% and 67% and the “Population Hoechst High Intensity Objects (%)” value [2] was 30% and 41%. For the same molecule, the “Population Membrane Permeable-Phenotype (%)” value [2] was 1% and 10%, the “Population Mitochondria Different-Phenotype (%)” value [2] was 83% and 85% and the “Population Mitotic Cells (%)” value [2] was 21% and 25%. The “Population Normal (%)” value [2] was 69% and 58%, the “Population Pyknosed Nuclei (%)” value [2] was 30% and 18% and the “Population Tubulin-Different-Phenotype (%)” value [2] was 80% and 72%. The “Total Cell Count” value [2] was 249 and 224, the “Population Apoptotic (%)” value [3] was 91% and 77% and the “Population Fragmented Nuclei (%)” value [3] was 10% and 13%. The “Population Healthy Nuclei (%)” value [3] was 66% and 76%, the “Population Hoechst High Intensity Objects (%)” value [3] was 14% and 15% and the “Population Membrane Permeable-Phenotype (%)” value [3] was 0%. For the same molecule, the “Population Mitochondria Different-Phenotype (%)” value [3] was 80% and 86%, the “Population Mitotic Cells (%)” value [3] was 8% and 22% and the “Population Normal (%)” value [3] was 85% and 84%. The “Population Pyknosed Nuclei (%)” value [3] was 22% and 10%, the “Population Tubulin-Different-Phenotype (%)” value [3] was 61% and the “Total Cell Count” value [3] was 228 and 202. For the same molecule, the “Population Apoptotic (%)” value [4] was 71% and 78%, the “Population Fragmented Nuclei (%)” value [4] was 16% and 15% and the “Population Healthy Nuclei (%)” value [4] was 44% and 54%. For the same molecule, the “Population Hoechst High Intensity Objects (%)” value [4] was 41% and 45%, the “Population Membrane Permeable-Phenotype (%)” value [4] was 0% and 3% and the “Population Mitochondria Different-Phenotype (%)” value [4] was 85% and 91%. For the same molecule, the “Population Mitotic Cells (%)” value [4] was 28% and 21%, the “Population Normal (%)” value [4] was 58% and 54% and the “Population Pyknosed Nuclei (%)” value [4] was 38% and 29%. The “Population Tubulin-Different-Phenotype (%)” value [4] was 88% and 82%, the “Total Cell Count” value [4] was 237 and 207 and the “Population Apoptotic (%)” value [5] was 82% and 61%. For the same molecule, the “Population Fragmented Nuclei (%)” value [5] was 12% and 17%, the “Population Healthy Nuclei (%)” value [5] was 51% and 65% and the “Population Hoechst High Intensity Objects (%)” value [5] was 18% and 21%. The “Population Membrane Permeable-Phenotype (%)” value [5] was 1% and 0%, the “Population Mitochondria Different-Phenotype (%)” value [5] was 88% and 84% and the “Population Mitotic Cells (%)” value [5] was 17% and 38%. The “Population Normal (%)” value [5] was 81% and 78%, the “Population Pyknosed Nuclei (%)” value [5] was 35% and 17% and the “Population Tubulin-Different-Phenotype (%)” value [5] was 68% and 59%. For the same molecule, the “Total Cell Count” value [5] was 232 and 193, the “Population Apoptotic (%)” value [6] was 71% and 83% and the “Population Fragmented Nuclei (%)” value [6] was 16% and 25%. For the same molecule, the “Population Healthy Nuclei (%)” value [6] was 46%, the “Population Hoechst High Intensity Objects (%)” value [6] was 57% and 56% and the “Population Membrane Permeable-Phenotype (%)” value [6] was 1% and 8%. The “Population Mitochondria Different-Phenotype (%)” value [6] was 78% and 85%, the “Population Mitotic Cells (%)” value [6] was 28% and 16% and the “Population Normal (%)” value [6] was 42% and 43%. For the same molecule, the “Population Pyknosed Nuclei (%)” value [6] was 37% and 28%, the “Population Tubulin-Different-Phenotype (%)” value [6] was 76% and 79% and the “Total Cell Count” value [6] was 262 and 238.

For `CN(C)C(=O)Cn1cc(-c2ccc(-c3nnc4ccccn34)cc2)cn1`, the “Population Apoptotic (%)” value [1] was 31% and 43%, the “Population Fragmented Nuclei (%)” value [1] was 7% and the “Population Healthy Nuclei (%)” value [1] was 80% and 79%. The “Population Hoechst High Intensity Objects (%)” value [1] was 9% and 10%, the “Population Membrane Permeable-Phenotype (%)” value [1] was 0% and the “Population Mitochondria Different-Phenotype (%)” value [1] was 40% and 59%. For the same molecule, the “Population Mitotic Cells (%)” value [1] was 68% and 56%, the “Population Normal (%)” value [1] was 90% and 89% and the “Population Pyknosed Nuclei (%)” value [1] was 11% and 12%. The “Population Tubulin-Different-Phenotype (%)” value [1] was 32% and 27%, the “Total Cell Count” value [1] was 432 and 337 and the “Population Apoptotic (%)” value [2] was 32% and 51%. The “Population Fragmented Nuclei (%)” value [2] was 9% and 7%, the “Population Healthy Nuclei (%)” value [2] was 76% and 80% and the “Population Hoechst High Intensity Objects (%)” value [2] was 7% and 8%. The “Population Membrane Permeable-Phenotype (%)” value [2] was 0%, the “Population Mitochondria Different-Phenotype (%)” value [2] was 61% and 55% and the “Population Mitotic Cells (%)” value [2] was 67% and 48%. For the same molecule, the “Population Normal (%)” value [2] was 92% and 91%, the “Population Pyknosed Nuclei (%)” value [2] was 14% and 12% and the “Population Tubulin-Different-Phenotype (%)” value [2] was 42% and 18%. For the same molecule, the “Total Cell Count” value [2] was 427 and 356, the “Population Apoptotic (%)” value [3] was 27% and 46% and the “Population Fragmented Nuclei (%)” value [3] was 10% and 9%. The “Population Healthy Nuclei (%)” value [3] was 77% and 82%, the “Population Hoechst High Intensity Objects (%)” value [3] was 6% and 7% and the “Population Membrane Permeable-Phenotype (%)” value [3] was 0%. The “Population Mitochondria Different-Phenotype (%)” value [3] was 28% and 44%, the “Population Mitotic Cells (%)” value [3] was 72% and 53% and the “Population Normal (%)” value [3] was 93% and 92%. The “Population Pyknosed Nuclei (%)” value [3] was 12% and 7%, the “Population Tubulin-Different-Phenotype (%)” value [3] was 22% and 18% and the “Total Cell Count” value [3] was 595 and 447. The “Population Apoptotic (%)” value [4] was 35% and 61%, the “Population Fragmented Nuclei (%)” value [4] was 7% and 13% and the “Population Healthy Nuclei (%)” value [4] was 78% and 79%. The “Population Hoechst High Intensity Objects (%)” value [4] was 4% and 7%, the “Population Membrane Permeable-Phenotype (%)” value [4] was 0% and the “Population Mitochondria Different-Phenotype (%)” value [4] was 44% and 39%. For the same molecule, the “Population Mitotic Cells (%)” value [4] was 64% and 38%, the “Population Normal (%)” value [4] was 95% and 92% and the “Population Pyknosed Nuclei (%)” value [4] was 13% and 7%. For the same molecule, the “Population Tubulin-Different-Phenotype (%)” value [4] was 27% and 11%, the “Total Cell Count” value [4] was 506 and 425 and the “Population Apoptotic (%)” value [5] was 18% and 32%. The “Population Fragmented Nuclei (%)” value [5] was 11%, the “Population Healthy Nuclei (%)” value [5] was 81% and 80% and the “Population Hoechst High Intensity Objects (%)” value [5] was 3% and 4%. The “Population Membrane Permeable-Phenotype (%)” value [5] was 0%, the “Population Mitochondria Different-Phenotype (%)” value [5] was 20% and 22% and the “Population Mitotic Cells (%)” value [5] was 81% and 67%. For the same molecule, the “Population Normal (%)” value [5] was 96% and 95%, the “Population Pyknosed Nuclei (%)” value [5] was 6% and 7% and the “Population Tubulin-Different-Phenotype (%)” value [5] was 13% and 12%. The “Total Cell Count” value [5] was 946 and 572, the “Population Apoptotic (%)” value [6] was 30% and 37% and the “Population Fragmented Nuclei (%)” value [6] was 18% and 14%. The “Population Healthy Nuclei (%)” value [6] was 74% and 79%, the “Population Hoechst High Intensity Objects (%)” value [6] was 5% and 2% and the “Population Membrane Permeable-Phenotype (%)” value [6] was 0%. For the same molecule, the “Population Mitochondria Different-Phenotype (%)” value [6] was 24% and 27%, the “Population Mitotic Cells (%)” value [6] was 69% and 62% and the “Population Normal (%)” value [6] was 94% and 97%. For the same molecule, the “Population Pyknosed Nuclei (%)” value [6] was 6% and 5%, the “Population Tubulin-Different-Phenotype (%)” value [6] was 14% and 12% and the “Total Cell Count” value [6] was 753 and 616.

With `COc1ccccc1N1CCN(CCCCNC(=O)c2ccc3ccccc3c2)CC1.Cl` the “Population Apoptotic (%)” value [1] was 45% and 36%, the “Population Fragmented Nuclei (%)” value [1] was 7% and 6% and the “Population Healthy Nuclei (%)” value [1] was 81% and 79%. For the same molecule, the “Population Hoechst High Intensity Objects (%)” value [1] was 6% and 5%, the “Population Mitochondria Different-Phenotype (%)” value [1] was 53% and 76% and the “Population Mitotic Cells (%)” value [1] was 54% and 63%. The “Population Normal (%)” value [1] was 93% and 94%, the “Population Tubulin-Different-Phenotype (%)” value [1] was 41% and 35% and the “Total Cell Count” value [1] was 430 and 354. For the same molecule, the “Population Apoptotic (%)” value [2] was 71% and 70%, the “Population Fragmented Nuclei (%)” value [2] was 4% and 7% and the “Population Healthy Nuclei (%)” value [2] was 69% and 75%. The “Population Hoechst High Intensity Objects (%)” value [2] was 16% and 15%, the “Population Mitochondria Different-Phenotype (%)” value [2] was 90% and 93% and the “Population Mitotic Cells (%)” value [2] was 28% and 29%. For the same molecule, the “Population Normal (%)” value [2] was 83% and 84%, the “Population Tubulin-Different-Phenotype (%)” value [2] was 75% and 72% and the “Total Cell Count” value [2] was 321 and 256. The “Population Apoptotic (%)” value [3] was 27% and 36%, the “Population Fragmented Nuclei (%)” value [3] was 8% and 7% and the “Population Healthy Nuclei (%)” value [3] was 78% and 82%. The “Population Hoechst High Intensity Objects (%)” value [3] was 6%, the “Population Mitochondria Different-Phenotype (%)” value [3] was 38% and 62% and the “Population Mitotic Cells (%)” value [3] was 72% and 63%. For the same molecule, the “Population Normal (%)” value [3] was 93%, the “Population Tubulin-Different-Phenotype (%)” value [3] was 32% and 26% and the “Total Cell Count” value [3] was 561 and 444. For the same molecule, the “Population Apoptotic (%)” value [4] was 56% and 60%, the “Population Fragmented Nuclei (%)” value [4] was 7% and 10% and the “Population Healthy Nuclei (%)” value [4] was 74% and 69%. For the same molecule, the “Population Hoechst High Intensity Objects (%)” value [4] was 13% and 17%, the “Population Mitochondria Different-Phenotype (%)” value [4] was 96% and 94% and the “Population Mitotic Cells (%)” value [4] was 43% and 39%. For the same molecule, the “Population Normal (%)” value [4] was 86% and 82%, the “Population Tubulin-Different-Phenotype (%)” value [4] was 87% and 66% and the “Total Cell Count” value [4] was 393 and 276. For the same molecule, the “Population Apoptotic (%)” value [5] was 20% and 46%, the “Population Healthy Nuclei (%)” value [5] was 81% and 78% and the “Population Hoechst High Intensity Objects (%)” value [5] was 3% and 5%. The “Population Mitochondria Different-Phenotype (%)” value [5] was 34% and 37%, the “Population Mitotic Cells (%)” value [5] was 79% and 53% and the “Population Normal (%)” value [5] was 96% and 94%. The “Population Tubulin-Different-Phenotype (%)” value [5] was 20% and 22%, the “Total Cell Count” value [5] was 841 and 635 and the “Population Apoptotic (%)” value [6] was 60% and 78%. For the same molecule, the “Population Fragmented Nuclei (%)” value [6] was 8%, the “Population Healthy Nuclei (%)” value [6] was 77% and 78% and the “Population Hoechst High Intensity Objects (%)” value [6] was 8% and 10%. The “Population Mitochondria Different-Phenotype (%)” value [6] was 88% and 92%, the “Population Mitotic Cells (%)” value [6] was 40% and 21% and the “Population Normal (%)” value [6] was 91% and 89%. The “Population Tubulin-Different-Phenotype (%)” value [6] was 73% and 71% and the “Total Cell Count” value [6] was 519 and 329.

Reference: ChEMBL document CHEMBL5724801, “EUbOPEN Chemogenomics Library - Multiplex” (2024)
